Laboratory results as given in publication PMC6318120 (Cellular and molecular life sciences : CMLS, 2017).

What was measured:
[1] = test system: Cx43-hemichannels in primary bovine corneal endothelial cells (BCECs); conditions: cited from earlier work
[2] = test system: Cx43-hemichannels; conditions: cited from earlier work; for effect on Cx43-hemichannel inhibition by high [Ca2+]i: 1 μM [Ca2+]i
[3] = test system: Cx43 gap junctions; conditions: cited from earlier work
[4] = test system: Cx43-hemichannels in HeLa cells overexpressing Cx43; assay: Whole-cell patch clamp recording of unitary Cx43-hemichannel currents; assay type: cell-based, human; conditions: peptide 100 μM via patch pipette
[5] = test system: native HeLa cells, which lack endogenous Cx43 expression; assay: Whole-cell patch clamp recording in native HeLa cells; assay type: cell-based, human; conditions: peptide 100 μM; voltage steps -30 to +60 mV; Supplementary Fig. 1
How it was run: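 Whole-cell patch clamp was done on untransfected HeLa cells. The CsCl/EGTA/TEA pipette solution (pH 7.2) was set to 1 µM free Ca2+ and delivered test peptide (100 µM). Steps ran from −30 to +60 mV for 30 s, acquired at 4 kHz and filtered at 1 kHz.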

[6] = test system: Cx43^M242 hemichannels; assay: ATP release from HeLa cells transiently expressing CT-truncated Cx43^M242; assay type: cell-based, human; conditions: peptide 100 μM; Fig. 6b
How it was run: (§1)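 HeLa cells were transiently transfected with the truncated Cx43 construct; empty-vector-transfected cells gave background release. Cells were triggered with 2 µM A23187 while exposed to vehicle or TAT-linked test peptides (100 µM). Extracellular ATP was measured by luciferin–luciferase and normalised to baseline from separate cultures in standard HBSS-HEPES. At least four independent measurements.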

[7] = test system: Cx43^ΔGap19M242-based hemichannels; assay: ATP release from HeLa cells transiently expressing Cx43^ΔGap19M242; assay type: cell-based, human; conditions: peptide 100 μM; 2 μM A23187; n = 4; Fig. 7a
How it was run: as §1

In the case of Cc1ccc2c(c1)C(=O)C1(O)CCN(c3ccccc3)C1=N2 (single isomer, unassigned; (-)) [(−)-blebbistatin], the “effect on thrombin-induced inhibition of Cx43-hemichannels in BCECs” value ([1]; thrombin-treated BCECs) is given as “could be alleviated” and the “effect on Cx43-hemichannel inhibition by high [Ca2+]i” value [2] is given as “prevented the Cx43-hemichannel inhibition by high [Ca^2+]i”.

In the case of “Gap19: nine amino acid sequence of L2, selective Cx43-hemichannel inhibitor (KQIEIKKFK; UniProt P17302 128-136, looked up, fragment)”, the “effect on opening of Cx43-hemichannels” value [2] is given as “inhibit the opening of Cx43-hemichannels” and the “effect on Cx43 gap junctions” value [3] is given as “not affecting Cx43 gap junctions”.

For SPTAPLSPMSPPG [SH3], the “membrane charge transfer (Qm) summary at 1 μM [Ca2+]i” value ([4]; current traces integrated over time, Fig. 4j) was “remove hemichannel inhibition”, the “effect on hemichannel opening activity at 50 nM [Ca2+]i” value ([4]; voltage steps -30 to +60 mV, 30 s, Fig. 4b, c) was “did not affect” and the “effect on inhibition of Cx43-hemichannel currents by 1 μM [Ca2+]i” value ([4]; voltage steps -30 to +60 mV, 30 s, Fig. 4g-i) was “completely prevented the inhibition”. For the same compound, the “unitary current activity in native HeLa cells at 1 μM [Ca2+]i” value [5] was “did not elicit any changes”.

In the case of “YGRKKRRORRRDGANVDMHLKQTFTKKFKYGTFFHGK [TAT-L2]”, the “effect of TAT-L2 pre-treatment on the active area in BCECs” value ([1]; pre-treatment of BCECs) is listed as “severely reduced”, the “effect on opening of Cx43-hemichannels” value [2] is listed as “inhibited the opening of Cx43-hemichannels” and the “effect on Cx43 gap junctions” value [3] is listed as “but not Cx43 gap junctions”.

In the case of YGRKKRRQRRRSRPRPDDLFI [TAT-CT9], the “restoration of ATP release of Cx43^M242 hemichannels in response to 2 μM A23187” value [6] is given as “can restore the activity”, the “restoration of the thrombin-reduced active area in BCECs” value ([1]; thrombin-treated BCECs) is given as “could restore the thrombin-reduced active area” and the “effect on Cx43-hemichannel inhibition by high [Ca2+]i” value [2] is given as “prevented the Cx43-hemichannel inhibition by high [Ca^2+]i”. The “restoration of the activity of Cx43^M239-based hemichannels” value ([2]; cell-permeant synthetic peptide) was “can be restored”.

With YGRKKRRQRRRSSPTAPLSPMSPPG [TAT-SH3] the “restoration of ATP release of Cx43^M242 hemichannels in response to 2 μM A23187” value [6] was “restored the ATP release properties” and the “restoration of ATP release through Cx43^ΔGap19M242-based hemichannels” value [7] was “could not be restored”.

For thrombin, the “effect of thrombin pre-treatment on the active area in BCECs” value ([1]; pre-treatment of BCECs) is given as “strongly reduced”.
